# PAFAH2 inh: PAFAH2 (human) inhibition; inhibition, % at 3.39 µM; 340,000 tested, 0.99% active; Q99487; recombinant PAFAH2, FP-rhodamine activity probe, fluorescence polarization; AID 492956;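 active = inhibition above the mean over all tested compounds plus 3 SD, cut at about 30% in these data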;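 also: inhibitors block probe labeling of enzyme so polarization drops; 0% = enzyme with DMSO and 100% = wells lacking PAFAH2 protein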
# PAFAH1B3 FP inh: inhibitors of human PAFAH1B3. Q15102. recombinant PAFAH1B3, FP-rhodamine probe, fluorescence polarization. inhibition, % at 3.39 µM. 340,000 tested, 0.28% active. AID 492972;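 active = inhibition above the screen-wide average of all tested compounds plus 3 SD, cut at about 25% in these data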;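 also: 0% = enzyme with DMSO only and 100% = wells lacking PAFAH1B3 protein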
# Apaf1 inhib: human Apaf-1 inhibition. O14727. inhibition, % at 20 µM. reconstituted apoptosome caspase-3 activity, DEVD-Rh110 fluorescence. AID 489030. 330,000 tested, 0.71% active; active = inhibition of at least 40% at 20 µM;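 also: plate controls were DMSO wells for no effect and DEVD-CHO caspase inhibitor wells for full effect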
#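 Assay system – apoptosome proteins · Medium – Hepes buffer, pH 7.5 · Also added – cytochrome c with DEVD-Rh110 · Timing – 30 min compound preincubation, 50 min activation, room temperature · Detection – Rh110 fluorescence, excitation 480 nm, emission 540 nm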
# PAFAH1B2 inh: inhibitors of human PAFAH1B2 | 340,000 tested, 1.2% active | recombinant PAFAH1B2, FP-rhodamine activity probe, fluorescence polarization | P68402 | inhibition, % at 3.39 µM | AID 492953;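 active = inhibition above the mean of all tested compounds plus 3 SD, cut at about 24% in these data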;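 also: 0% = enzyme with DMSO and 100% = wells lacking PAFAH1B2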
# Target sequence (P68402 whole entry, looked up): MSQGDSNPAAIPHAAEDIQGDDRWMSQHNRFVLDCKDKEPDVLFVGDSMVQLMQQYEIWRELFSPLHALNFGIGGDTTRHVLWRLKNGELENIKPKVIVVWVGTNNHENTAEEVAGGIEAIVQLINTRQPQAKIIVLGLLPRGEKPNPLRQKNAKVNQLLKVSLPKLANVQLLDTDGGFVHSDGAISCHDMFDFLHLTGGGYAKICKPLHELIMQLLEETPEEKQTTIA
# TDP2 inh: blocks human TDP2 phosphodiesterase activity | O95551 | recombinant TDP2, T5PNP hydrolysis, p-nitrophenol absorbance 415 nm | inhibition, % at 12.8 µM | 370,000 tested, 0.34% active | AID 720702;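 active = inhibition above the mean of all tested compounds plus 3 SD, set per campaign, cut at about 25% in these data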;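 also: 0% = DMSO with enzyme and 100% = buffer with substrate but no TDP2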
# Target sequence (O95551 whole entry, looked up): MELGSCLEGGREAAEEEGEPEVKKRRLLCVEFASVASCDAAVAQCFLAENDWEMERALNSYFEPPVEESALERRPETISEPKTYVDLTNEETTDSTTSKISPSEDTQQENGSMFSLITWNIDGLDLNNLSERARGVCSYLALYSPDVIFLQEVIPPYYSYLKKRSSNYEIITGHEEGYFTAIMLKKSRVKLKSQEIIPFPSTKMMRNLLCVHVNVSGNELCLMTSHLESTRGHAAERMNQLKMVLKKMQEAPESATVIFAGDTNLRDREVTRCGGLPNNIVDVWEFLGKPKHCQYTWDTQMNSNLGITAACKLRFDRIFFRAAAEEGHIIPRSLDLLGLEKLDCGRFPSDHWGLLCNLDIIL
#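 System – recombinant human TDP2 · Quantity – TDP2 enzyme at 120 nM final · Doses – single concentration, 12.8 µM nominal, with 1% DMSO · Incubation – 2 h at 37 °C · Measured by – epi absorbance of p-nitrophenol freed from T5PNP by hydrolysis · Read-out – % inhibition relative to enzyme-containing and enzyme-free wells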
# Active calls of the source: *; . = no result given. Compounds with a hit are over-represented: about 2.3% of the library has one in this group of screens.
SMILES,PAFAH2 inh,PAFAH1B3 FP inh,Apaf1 inhib,PAFAH1B2 inh,TDP2 inh
O=C(O)c1cccc(S(=O)(=O)Nc2cc(Cl)ccc2Cl)c1,1,8,2,24*,-11
O=C(O)Cc1ccc(-c2ccccc2-c2ccccc2)cc1,-7,4,3,80*,-9
COC(=O)c1sc(S(=O)(=O)Nc2c(C)nn(C)c2C)c(C(=O)OC)c1C,1,2,1,5,4
Cc1ccc(Sc2ccc(NC(=O)CCN3C(=O)NC4(CCCC4)C3=O)cc2)c(C)c1,38*,2,25,7,-2
O=C(Nc1ccc(-c2csc(Nc3ccccc3)n2)cc1)c1cccc(C(F)(F)F)c1,-6,16,11,5,-9
CCNc1c([N+](=O)[O-])c(=O)oc2ccccc12,2,8,-1,8,13
O=C(COC(=O)C1CC1)Nc1ccc2[nH]c(=O)[nH]c2c1,-3,7,-23,-2,-22
COC(=O)[C@]12C[C@H](CC(=O)NCc3cccs3)C(=O)N(Cc3ccco3)C1=C[C@H](C(C)C)O[C@@H]2C1CC1,.,.,.,.,1
CCc1cc(=O)oc2c3c(cc(OCC(=O)NCc4ccco4)c12)OC(C)(C)CC3,53*,2,5,6,.
Cc1cccc(NC(=O)CN2C(=O)S/C(=C\c3ccc(O)c([N+](=O)[O-])c3)C2=O)c1,27,26*,6,7,-14
C[C@H](CO)N1C[C@H](C)[C@@H](CN(C)C(=O)NC2CCCCC2)Oc2c(NC(=O)Nc3ccc4c(c3)OCO4)cccc2C1=O,7,15,5,1,-8
Cc1ccc(CCNC(=O)C2CC(c3cccc(F)c3)=NO2)cc1 (stereo not drawn),3,7,-3,28*,0
O=S(=O)(c1ccc(F)cc1)N1CCN(C(=S)NCc2ccccc2)CC1,-2,3,6,1,-10
Cn1c2ccccc2c2cc(/C=N/NC(=O)c3cc(O)cc(O)c3)ccc21,-34,16,21,25*,-6
O=C(CSc1nnc(CNC(=O)c2cccs2)o1)Nc1cccc(C(F)(F)F)c1,4,4,0,26*,10
Cc1ccc(C)c(S(=O)(=O)NC(C)CCc2ccccc2)c1 (stereo not drawn),9,3,25,29*,1
O=C(COC(=O)/C=C/c1ccco1)NCc1ccccc1,18,-2,-24,-2,-8
O=C1C=C(NCc2ccccc2)c2ccccc2C1=O,53*,60*,.,27*,23
COc1ccc(CC(=O)OCC(=O)NCc2ccc3c(c2)OCO3)cc1OC,3,8,2,5,-2
COC(=O)[C@]12C[C@H](CC(=O)NCc3ccc(C)o3)C(=O)N(Cc3cccc4ccccc34)C1=C[C@H](C(C)(C)C)O[C@@H]2C,.,.,.,.,-6
O=C(CN1CCN(S(=O)(=O)c2ccc(Cl)cc2)CC1)N1CCCC1,-5,9,4,20,0
CCc1nnc(NC(=O)CSc2nc3[nH]c(=O)cc(O)c3s2)s1,2,-2,13,0,-2
NC(=NCCc1ccc(Cl)cc1)NS(=O)(=O)c1ccccc1,6,6,-5,54*,-1
CSc1nc(SCCO)c2sc3nc(-c4ccco4)c4c(c3c2n1)CC(C)(C)OC4,10,1,.,-4,12
CC(C)(C)CC(C)(C)c1ccc(O)c(CN2CCN(CCC#N)CC2)c1,-4,-1,36,41*,2
SMILES,PAFAH2 inh,PAFAH1B3 FP inh,Apaf1 inhib,PAFAH1B2 inh,TDP2 inh
CC(C)c1ccc(S(=O)(=O)/N=C2\C=C(NS(=O)(=O)c3ccccc3)C(=O)c3ccccc32)cc1,26,-2,.,23,25*
CC1(C)CC2CC(C)(CN2C(=O)CN2C(=O)c3ccccc3C2=O)C1 (stereo not drawn),-8,4,5,24*,-4
CCC[C@@H]1CCCO[C@@](C(=O)NCc2ccccn2)(C(F)(F)F)C1,9,9,5,30*,-13
O=C(NC1CCCCC1)c1sc(=S)n2c1[nH]c(=O)c1ccccc12,56*,32*,6,42*,-2
CC(NC(=O)COC(=O)c1cc(Cl)ccc1O)C1CC2CCC1C2 (stereo not drawn),29,4,3,26*,-5
COc1ccc(C(=O)Nc2cccc(/C=C(\CCC(=O)O)c3nc4ccccc4s3)c2)cc1,-15,5,-2,2,-10
CCCOC(=O)c1ccc(Oc2c(-c3ccc(O)cc3O)n[nH]c2C)cc1,-10,9,15,-7,-1
Nc1ncc(Br)cc1S(=O)(=O)Nc1cc(C(F)(F)F)cc(C(F)(F)F)c1,3,6,17,26*,-7
Cc1ccc(C(=O)OCC(=O)NC2CCCC(C)C2C)s1 (stereo not drawn),.,.,.,.,-1
CN(c1ccccc1)c1ccc(/C=C(\CCC(=O)O)c2nc3ccccc3s2)cc1[N+](=O)[O-],32*,-3,-2,89*,-9
C=C(C)C(COc1c2occc2cc2ccc(=O)oc12)OC(C)(C)C(O)COc1c2occc2cc2ccc(=O)oc12 (stereo not drawn),1,7,0,66*,2
COc1ccc(C(=O)CSc2nnc(-c3cccs3)o2)cc1OC,.,.,.,.,8
CCCCN1C(=N)N([C@@H](CN2CCC[C@H]2CN2C(N)=NC[C@@H]2Cc2ccccc2)C(C)C)C[C@H]1Cc1ccccc1,-7,5,38,3,-5
COC(=O)c1cc(-c2ccc(Cl)s2)c(=O)n2c1CCC2,.,.,.,.,4
CCNC(=O)Nc1ccc2c(c1)C(=O)N(C)[C@H]1CC[C@H](CC(=O)N[C@H](C)c3ccccc3)O[C@@H]1CO2,.,.,.,.,3
O=C(NCC1COc2ccccc2O1)C1CCN(S(=O)(=O)c2ccc(Cl)cc2)CC1 (stereo not drawn),-4,2,7,29*,3
CCCCOCCCNC(=O)C[C@H]1C(=O)N(Cc2ccc(OC)cc2)C2=CCCC[C@@]21C(=O)OCC,.,.,.,.,-1
CCCCNC(=O)C1CCCN1C(=O)Nc1cccc(C)c1 (stereo not drawn),.,.,.,.,4
Cc1[nH]n(-c2ccccc2)c(=O)c1Sc1ccc(Cl)cc1,2,11,21,16,10
CCCCNS(=O)(=O)/C=C/c1ccc(F)cc1CNC(=O)OC(C)(C)C,.,.,.,.,-6
COC(=O)c1sc(NC(=S)NNC(=O)c2c(Br)c(C)nn2C)c(C(=O)OC)c1C,30*,13,24,7,16
Cc1cc(NS(=O)(=O)c2ccccc2)ccc1NS(=O)(=O)c1ccccc1,12,5,.,28*,-5
CC(C)=CCC[C@@]1(C(=O)O)[C@@H]2C/C=C(\C)CC/C=C(\C)CC[C@H]1[C@]1(CC2)CO1,.,.,.,.,6
CCc1ccc(-n2c(=O)c3ccccc3n3c(=S)[nH]nc23)cc1,10,3,6,-1,3
Cc1cccc(NCc2ccc(Br)cc2)n1,-12,-2,0,30*,-1
COc1cccc(C(=O)CN2CCN(S(=O)(=O)c3ccc(Br)cc3)CC2)c1,-2,-1,-16,29*,.
COc1cc2c(cc1OC)-c1cc(NC3CCCCC3)nc(=O)n1CC2,27,2,0,0,7

# From PubChem
